Results from ChEMBL document CHEMBL1155904, “Synthesis and evaluation of heteroaryl-ketone derivatives as a novel class of VEGFR-2 inhibitors” (Bioorg Med Chem Lett, 2008).

Tests used:
Format in all cases: ADME, organism-based
Details in all cases: read-out: Drug uptake
[1] = Plasma concentration in mouse at 30 mg/kg, ip after 1 hr; design: dose 30 mg/kg, route intraperitoneal
Outline: (§1)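 Mice dosed intraperitoneally at 30 mg/kg in a vehicle of 5% ethanol, 5% Tween-80, 5% PEG400 and 85% PBS. Plasma drug concentration measured at set times after injection.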

[2] = Plasma concentration in mouse at 30 mg/kg, ip after 4 hrs; design: dose 30 mg/kg, route intraperitoneal; outline: as §1
[3] = Plasma concentration in mouse at 30 mg/kg, po after 1 hr; design: dose 30 mg/kg, route oral

Molecule Cc1ccc2c(c1)c(C(=O)c1ccccc1NCc1ccc3ncccc3c1)cn2C has a concentration at 1 h [1] of 2900 nM, a concentration at 4 h [2] of 1100 nM and a concentration at 1 h [3] of 1800 nM.

O=C(c1ccccc1NCc1ccc2ncccc2c1)c1n[nH]c2ccccc12 gave a concentration at 1 h [1] of 2400 nM and a concentration at 1 h [3] of 1800 nM.
